Source: ChEMBL document CHEMBL1145824, “Simplified discodermolide analogues: synthesis and biological evaluation of 4-epi-7-dehydroxy-14,16-didemethyl-(+)-discodermolides as microtubule-stabilizing agents” (J Med Chem, 2003)

Columns and labels:
PC-3 = experiment: Inhibitory concentration against PC3 (prostate) cells; format: functional; conditions: Homo sapiens
Outline: (§1)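 Cells plated at 500-2000/well, allowed to attach and grow 48 h, then exposed continuously for 72 h to vehicle (4% DMSO) or agent. Initial screen at 5-fold dilutions; GI50 then set by a repeat screen of five 2-fold dilutions centred on the estimate, in quadruplicate. A time-zero plate was included. Cell number was read by MTS/phenazine methanesulfonate absorbance (490 minus 630 nm). Values are means ± SD, N=4.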

tubulin (Bos taurus) = experiment: Percent assembly of bovine brain tubulin induced by compound at 10 uM versus that caused by 10 uM paclitaxel
[1] = Percent competition for binding to preformed microtubules by 4 uM as against 2 uM of 3[H]paclitaxel; format: functional
Outline: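 Microtubules preformed from 2 µM bovine brain tubulin with 20 µM ddGTP in monosodium glutamate, 30 min at 37 °C. Then 2 µM [3H]paclitaxel plus 4 µM agent (final concentrations) was added for 30 min at 37 °C. Samples were centrifuged at 14000 rpm for 20 min at room temperature, and supernatant radioactivity was counted. Bound = total minus free, normalized to the no-inhibitor control.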

2008 = experiment: Inhibitory concentration against 2008 (ovarian) cells; format: functional; conditions: Homo sapiens; outline: as §1
[2] = Inhibitory concentration against […] (breast) cells; format: functional; conditions: Homo sapiens; outline: as §1
A549 = experiment: Antiproliferative potency determined as inhibitory concentration against A549 cells; format: functional, cell-based; conditions: Homo sapiens
Outline: (§2)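 MTS growth-inhibition assay. Cells seeded at 500-2000/well, attached and grown 48 h, then given agent or vehicle (4% DMSO) for 72 h continuous exposure. A time-zero plate was read. Initial 5-fold dilution screen, then 2-fold dilutions (five concentrations) centred on the estimated GI50, in quadruplicate. Read-out A490 minus A630 with phenazine methanesulfonate as electron acceptor. Mean ± SD, N = 4 over 10 concentrations.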

[3] = Antiproliferative potency determined as inhibitory concentration against MG63 cells; format: functional, cell-based; conditions: Homo sapiens, MG-63; outline: as §2

Row | SMILES | GI50 (PC-3) | Activity (tubulin (Bos taurus)) | Activity [1] | GI50 2008 | GI50 [2] | IC50 (A549) | IC50 [3]
1 | CCCCCC[C@H](OC(N)=O)[C@@H](C)[C@H](O)CC/C=C\C(C)[C@@H](O)[C@@H](C)/C=C\CC[C@@H]1O[C@@H](OC)[C@H](C)[C@@H](OCOC)[C@@H]1C (stereo partly drawn) | > 50000 nM | 6% | 9% | 29000 nM | 24000 nM | – | –
2 | C=C/C=C\[C@H](C)[C@H](OC(N)=O)[C@@H](C)[C@H](O)[C@@H](C)C/C(C)=C\[C@H](C)[C@@H](O)[C@@H](C)/C=C\[C@@H](O)C[C@@H]1OC(=O)[C@H](C)[C@@H](O)[C@H]1C [DISERMOLIDE] | 3000 nM | 14% | 32% | 1500 nM | 2600 nM | – | –
3 | C=C/C=C\[C@H](C)[C@H](OC(N)=O)[C@@H](C)[C@H](O)CC/C=C\C(C)[C@@H](O)[C@@H](C)/C=C\CC[C@@H]1OC(=O)[C@H](C)[C@@H](OCOC)[C@@H]1C (stereo partly drawn) | 1800 nM | 27% | 57% | 650 nM | 870 nM | – | –
4 | C=C/C=C\C(C)C(OC(N)=O)[C@@H](C)[C@H](O)C(C)C/C(C)=C\C(C)[C@@H](O)[C@@H](C)/C=C\C(C[C@@H]1OC(=O)[C@H](C)[C@@H](OC(C)=O)[C@H]1C)OC(C)=O (stereo partly drawn) | – | – | – | – | – | 0.8 nM | –
5 | CC(=O)O[C@H]1C(=O)[C@@]2(C)[C@H]([C@H](OC(=O)c3ccccc3)[C@]3(O)C[C@H](OC(=O)[C@H](O)[C@@H](NC(=O)c4ccccc4)c4ccccc4)C(C)=C1C3(C)C)[C@]1(OC(C)=O)CO[C@@H]1C[C@@H]2O [PACLITAXEL] | 15 nM | 100% | 37% | 9.2 nM | 2.4 nM | 1.4 nM | –
6 | C=C/C=C\C(C)C(OC(N)=O)[C@@H](C)[C@H](O)[C@@H](C)C/C=C\C(C)[C@@H](O)[C@@H](C)/C=C\C(O)C[C@@H]1OC(=O)C(C)[C@@H](O)[C@H]1C (stereo partly drawn) | – | – | – | – | – | 7.8 nM | –
7 | C=C/C=C\C(C)C(OC(N)=O)[C@@H](C)[C@H](O)C(C)C/C(C)=C\C(C)[C@@H](OC(C)=O)[C@@H](C)/C=C\C(O)C[C@@H]1OC(=O)[C@H](C)[C@@H](OC(C)=O)[C@H]1C (stereo partly drawn) | – | – | – | – | – | 164 nM | –
8 | C=C/C=C\C(C)C(OC(N)=O)[C@@H](C)[C@H](O)[C@@H](C)C/C=C/C(C)[C@@H](O)[C@@H](C)/C=C\C(O)C[C@@H]1OC(=O)C(C)[C@@H](O)[C@H]1C (stereo partly drawn) | – | – | – | – | – | 485 nM | –
9 | C=C/C=C\C(C)C(OC(N)=O)[C@@H](C)[C@H](O)CC/C(C)=C\C(C)[C@@H](O)[C@@H](C)/C=C\C(O)C[C@@H]1OC(=O)[C@H](C)[C@@H](O)[C@H]1C (stereo partly drawn) | – | – | – | – | – | – | 10 nM
10 | C=C/C=C\C(C)C(OC(N)=O)[C@@H](C)[C@H](O)C(C)C/C(C)=C\C(C)[C@@H](O)[C@@H](C)/C=C\C(O)C[C@@H]1OC(=O)[C@H](C)[C@@H](OC(C)=O)[C@H]1C (stereo partly drawn) | – | – | – | – | – | 3.8 nM | –
11 | CCCCCC(C)(C)[C@H](OC(N)=O)[C@@H](C)[C@H](O)CC/C=C\C(C)[C@@H](O)[C@@H](C)/C=C\CC[C@@H]1O[C@@H](OC)[C@H](C)[C@@H](OCOC)[C@@H]1C (stereo partly drawn) | 38000 nM | 9% | 15% | 42000 nM | 23000 nM | – | –
12 | C=C/C=C\C(C)C(OC(N)=O)[C@@H](C)[C@H](O)[C@@H](C)C/C(C)=C\C(C)[C@@H](O)[C@@H](C)/C=C\C(O)C[C@@H]1OC(=O)C(C)=C[C@H]1C (stereo partly drawn) | – | – | – | – | – | 1.8 nM | –
13 | C=C/C=C\C(C)C(OC(N)=O)[C@@H](C)[C@H](OC(C)=O)C(C)C/C(C)=C\C(C)[C@@H](O)[C@@H](C)/C=C\C(O)C[C@@H]1OC(=O)[C@H](C)[C@@H](OC(C)=O)[C@H]1C (stereo partly drawn) | – | – | – | – | – | 524 nM | –
14 | C=C/C=C\C(C)C(OC(N)=O)[C@@H](C)[C@H](O)[C@@H](C)C/C(C)=C\C(C)[C@@H](O)[C@@H](C)/C=C\C(O)C[C@@H]1OC(=O)[C@H](C)[C@@H](O)[C@H]1C (stereo partly drawn) | 67 nM | >100% | 64% | 72 nM | 16 nM | 3.8 nM | 6 nM
15 | C=C/C=C\[C@H](C)[C@H](OC(N)=O)[C@@H](C)[C@H](O)CC/C=C\C(C)[C@@H](O)[C@@H](C)/C=C\CC[C@@H]1OC(=O)[C@H](C)[C@@H](O)[C@@H]1C (stereo partly drawn) | 7500 nM | 11% | 21% | 5200 nM | 2100 nM | – | –
16 | C=C/C=C\C(C)C(OC(N)=O)[C@@H](C)[C@H](O)[C@@H](C)C/C(C)=C\C(C)[C@@H](O)[C@@H](C)/C=C\CC[C@@H]1OC(=O)C=C[C@H]1C (stereo partly drawn) | – | – | – | – | – | 11.4 nM | –
17 | C=C/C=C\C(C)C(OC(N)=O)[C@@H](C)[C@H](O)C(C)C/C(C)=C\C(C)[C@@H](O)[C@@H](C)/C=C\C(C[C@@H]1OC(=O)[C@H](C)[C@@H](O)[C@H]1C)OC(C)=O (stereo partly drawn) | – | – | – | – | – | 0.8 nM | –
18 | COCO[C@H]1[C@@H](C)[C@H](CC/C=C\[C@H](C)[C@H](O)[C@@H](C)/C=C\CC[C@@H](O)[C@H](C)COC(N)=O)OC(=O)[C@@H]1C | > 50000 nM | <5% | 13% | > 50000 nM | 30000 nM | – | –
19 | C=C/C=C\[C@H](C)[C@H](OC(N)=O)[C@@H](C)[C@H](O)CC/C=C\C(C)[C@@H](O)[C@@H](C)/C=C\CC[C@@H]1O[C@@H](OC)[C@H](C)[C@@H](OCOC)[C@@H]1C (stereo partly drawn) | 15000 nM | 11% | 19% | 4700 nM | 3400 nM | – | –
